High-throughput results (PubChem BioAssay)
This is a sample that favours compounds with a hit; in the whole collection about 1.8% have one here.
PAD4 FP inh = blocks human protein arginine deiminase 4; Q9UM07; recombinant PAD4, RCA probe fluorescence polarization; inhibition, % at 6.36 µM; 330,000 tested, 0.41% active; AID 485272;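 active = percent inhibition above a cutoff equal to the mean of all tested compounds plus 3 SD, cut at about 15% in these data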
GSTO1 counter = blocks human GSTO1 in RBBP9 counter-screen | recombinant GSTO1, activity-based probe fluorescence polarization | 300,000 tested, 1.1% active | inhibition, % at 5.96 µM;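 active = inhibition above the campaign mean inhibition plus 3 SD, cut at about 35% in these data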
TDP2 inh = TDP2 (human) inhibition, absorbance primary screen | O95551 | recombinant TDP2, T5PNP hydrolysis, p-nitrophenol absorbance 415 nm | inhibition, % at 12.8 µM | 370,000 tested, 0.34% active | AID 720702;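 active = inhibition above the mean of all tested compounds plus 3 SD, set per campaign, cut at about 25% in these data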
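Test system: human TDP2 enzyme; Input: 120 nM TDP2 per well; Buffer or medium: Mg2+-containing Tris-HCl buffer, pH 7.5; Reagent: 5 mM T5PNP; Dosing: 12.8 µM single point, 1% DMSO; Incubation: reaction 2 h, 37 °C; Detection: p-Nitrophenol epi absorbance; Read-out: % inhibition relative to enzyme-containing and enzyme-free wells; Replicates: single well per compound.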
CTSL1 counter = cathepsin L1 inhibition, PFM18AAP counter-screen | 300,000 tested, 0.49% active | AID 1906 | inhibition, % at 5.96 µM | recombinant F. hepatica cathepsin L1, Z-Leu-Arg-MCA fluorescence;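 active = inhibition above the mean of all tested compounds plus 3 SD, set per screening campaign, cut at about 17% in these data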
Apaf1 inhib = inhibitors of human Apaf-1 apoptosome; O14727; reconstituted apoptosome caspase-3 activity, DEVD-Rh110 fluorescence; inhibition, % at 20 µM; 330,000 tested, 0.71% active; active = inhibition of at least 40% at 20 µM
Target sequence (O14727 whole entry, looked up): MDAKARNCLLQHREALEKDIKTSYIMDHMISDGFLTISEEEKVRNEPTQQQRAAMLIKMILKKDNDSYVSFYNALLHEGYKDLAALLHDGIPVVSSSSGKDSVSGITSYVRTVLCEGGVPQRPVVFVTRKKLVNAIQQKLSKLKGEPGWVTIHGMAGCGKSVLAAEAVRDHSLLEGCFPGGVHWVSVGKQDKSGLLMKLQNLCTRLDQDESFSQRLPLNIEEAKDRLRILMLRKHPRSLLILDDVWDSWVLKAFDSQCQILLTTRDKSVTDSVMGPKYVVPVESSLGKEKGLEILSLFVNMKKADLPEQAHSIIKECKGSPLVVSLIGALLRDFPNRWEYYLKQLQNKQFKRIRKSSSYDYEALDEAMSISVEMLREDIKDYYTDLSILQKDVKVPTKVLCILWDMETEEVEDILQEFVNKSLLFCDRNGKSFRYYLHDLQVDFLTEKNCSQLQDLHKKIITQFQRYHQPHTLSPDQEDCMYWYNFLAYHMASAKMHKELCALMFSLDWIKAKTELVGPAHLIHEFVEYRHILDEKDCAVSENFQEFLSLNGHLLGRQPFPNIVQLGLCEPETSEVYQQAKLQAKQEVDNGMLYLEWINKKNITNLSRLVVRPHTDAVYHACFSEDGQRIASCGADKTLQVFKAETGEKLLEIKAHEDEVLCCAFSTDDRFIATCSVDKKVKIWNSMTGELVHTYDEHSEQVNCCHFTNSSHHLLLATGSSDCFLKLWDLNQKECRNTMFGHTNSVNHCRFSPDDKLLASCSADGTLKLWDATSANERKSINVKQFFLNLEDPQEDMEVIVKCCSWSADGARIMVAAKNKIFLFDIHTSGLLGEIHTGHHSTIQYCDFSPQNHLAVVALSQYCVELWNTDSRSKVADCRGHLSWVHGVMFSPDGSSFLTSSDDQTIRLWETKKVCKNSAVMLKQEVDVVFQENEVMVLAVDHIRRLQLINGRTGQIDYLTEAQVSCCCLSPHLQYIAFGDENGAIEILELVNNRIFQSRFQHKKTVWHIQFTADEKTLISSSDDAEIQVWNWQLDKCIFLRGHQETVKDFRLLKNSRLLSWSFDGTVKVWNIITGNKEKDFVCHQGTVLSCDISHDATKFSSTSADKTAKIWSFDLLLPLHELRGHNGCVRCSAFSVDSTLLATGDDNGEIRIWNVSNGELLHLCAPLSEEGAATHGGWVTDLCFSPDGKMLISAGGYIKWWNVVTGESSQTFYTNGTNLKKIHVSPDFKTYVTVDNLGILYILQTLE
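detection = Rh110 fluorescence intensity | test system = biochemical Apaf-1 apoptosome reconstitution | also added = cytochrome c and DEVD-Rh110 substrate | schedule = 30 min plus 50 min, RT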
TDP2 inh conf = human TDP2 inhibition, confirmation; recombinant human TDP2, absorbance read-out; shares compounds with TDP2 inh; inhibition, % at 12.8 µM; AID 743263; 1,100 tested, 22% active; in the data active = inhibition above about 25%
Numbers stand for hits; – = inactive; · = no result given.

SMILES | PAD4 FP inh | GSTO1 counter | TDP2 inh | CTSL1 counter | Apaf1 inhib | TDP2 inh conf
O=C1C=C(O)c2[nH]c(=O)ccc2C1=O | · | · | 41.2 | · | · | 41.8
Cn1c(CNc2ccc(O)cc2)nc2ccccc21 | – | – | 35 | – | – | –
CCN1CCN(CCOCCOc2ccccc2)CC1 | – | – | 27.6 | – | – | –
O=C(CN1CCCC1)Nc1ccc2c(c1)CCC2 | – | – | 28 | – | – | –
COc1ccc(CNc2nc3nc(-c4ccccc4)cc(=O)n3[nH]2)cc1OC | – | – | 33 | – | – | –
Cc1ccc(-n2c(C)cc(/C=C3\SC(=O)NC3=O)c2C)cc1 | – | – | – | – | – | ·
COc1ccc(N2CCN(CCCNC(=O)Cn3c(=O)c4cccn4c4cccnc43)CC2)c(OC)c1 | · | · | – | · | · | ·
CN1C(=O)/C(=C/c2ccc(C(=O)Nc3ccc(O)cc3C(=O)O)cc2)SC1=S | – | – | 27.7 | – | – | –
Nn1c(SCC(=O)N2CCOCC2)nnc1-c1cc(-c2ccc(Cl)cc2)n[nH]1 | · | · | – | · | · | ·
CC(C)CN1C(=O)C[C@]2(C(=O)N(C)c3ccc(NS(=O)(=O)C4CCCCC4)cc32)C1c1ccccc1 (stereo not given in full) | · | · | – | · | · | ·
COc1ccc(NC(=O)c2cc(-c3ccc(C)c(C)c3O)n[nH]2)cc1Cl | – | – | 75 | – | – | –
Oc1ccc(Nc2ccccc2F)c2cccnc12 | · | · | 36 | · | · | –
O=C(Nc1ccc(F)cc1)OC1CC2CC1[C@H]1CCCCN1[C@H]2Cc1ccccc1 (stereo not given in full) | · | · | – | · | · | ·
CCOC(=O)C1(CCOC)CCN(C(=O)c2sccc2C)CC1 | – | – | 26.0 | – | – | –
NC(=S)N=Nc1c(O)cc(O)c2[nH]c(=O)ccc12 | · | · | 52 | · | · | 44
O=C(NCc1ccc(F)cc1)C1CC(=O)N(Cc2ccco2)C1 (stereo not given) | – | – | 25.2 | – | – | –
CC1=NN(c2ccccc2)C(=O)C1C(=O)C(=O)Nc1ccc(F)cc1 (stereo not given) | – | – | 32.4 | – | – | –
CCNC(=S)NS(=O)(=O)c1ccc(Cl)cc1 | – | – | 36.6 | – | – | –
C[C@H]1COc2cc(N3CCOCC3)ccc2S(=O)(=O)N1 | · | · | – | · | · | ·
CCN(CC)CCCN1C(=O)C2C(C(=O)Nc3ccc(C(C)C)cc3)C3C=CC2(O3)C1C(=O)NC1CCCCC1 (stereo not given) | – | – | 26.7 | – | – | –
O=C(Nc1csc([N+](=O)[O-])c1)Nc1ccccc1Cl | – | – | – | – | – | ·
COc1cccc(N2CCN(CC(=O)Nc3ccccc3C(=O)NCc3ccccc3)CC2)c1 | – | · | – | · | – | ·
CCCCOc1ccc(C(=O)Oc2cc(C)[nH]c(=O)c2[N+](=O)[O-])cc1 | – | – | – | – | – | ·
CCOC(=O)CSC1=NC(=O)/C(=C/c2ccc(Br)cc2)S1 | – | – | 24.8 | – | – | –
COc1ccc(NCc2cc3ccccc3[nH]c2=O)cc1 | – | – | – | – | – | ·
SMILES | PAD4 FP inh | GSTO1 counter | TDP2 inh | CTSL1 counter | Apaf1 inhib | TDP2 inh conf
COc1cc(NC(=O)NC2CCCCN(Cc3cccc(Cl)c3)C2=O)cc(OC)c1 (stereo not given) | · | · | – | · | · | ·
CCc1nc(N2CCN(C(=O)CCCl)CC2)c2c3c(sc2n1)CCCC3 | · | · | – | · | · | ·
Cc1cc(C)c2sc(N(CCCN(C)C)C(=O)c3ccc(S(=O)(=O)N4CCc5ccccc5C4)cc3)nc2c1 | – | – | · | – | – | ·
Cc1ccc(-c2cc(-c3nnc(SCC(=O)N4c5ccccc5Sc5ccccc54)n3N)[nH]n2)cc1 | · | · | – | · | · | ·
COc1ccc(CC(=O)OC(C)C(=O)NCc2ccc3c(c2)OCO3)cc1OC (stereo not given) | – | – | 44.4 | – | – | –
O=C(CSc1nnc(COc2ccccc2)n1-c1ccc(Cl)cc1)Nc1ccc2c(c1)OCCO2 | · | · | – | · | · | ·
O=[N+]([O-])c1ccc2c(c1)nnn2-c1ccccc1 | – | – | 24 | – | – | –
CCOC(=O)c1cnc2cc3c(cn2c1=O)CCCC3 | – | – | – | – | – | ·
O=C(Nc1ccc2nc3n(c(=O)c2c1)CCCCC3)c1c(F)ccc([N+](=O)[O-])c1F | – | – | 25 | – | – | 38
